According to article PMC3119721 (Biochemistry, 2011):

How the values were obtained:
[1] = biological target: PduO-type ATP-dependent cob(I)alamin adenosyltransferase (ATR) (Methylorubrum extorquens, UniProt C5AZG1, DEL180-190); assay: isothermal titration calorimetry; type: binding
Summary of the method: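 Recombinant His-tagged M. extorquens ATR, D180X mutant, expressed in E. coli BL21(DE3) and Ni-NTA purified. 40–45 μM protein in 50 mM HEPES pH 8, 0.3 M KCl, 10 mM MgCl2, 5% glycerol at 4 °C, titrated with 45 aliquots of 1–2 mM ATP or AdoCbl. KA, ΔH° and ΔS° were obtained from two-site (ATP) or single-site (AdoCbl) fits, in triplicate.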

[2] = system: Nc1ncnc2c1ncn2[C@@H]1O[C@H](COP(=O)(O)OP(=O)(O)OP(=O)(O)O)[C@@H](O)[C@H]1O; assay: purified protein; type: biochemical, Methylorubrum extorquens; settings: printed as D180X; 55 μM HOCbl (reduced to cob(I)alamin), ATP 0.5-300 μM
purified protein = substrate: Nc1ncnc2c1ncn2[C@@H]1O[C@H](COP(=O)(O)OP(=O)(O)OP(=O)(O)O)[C@@H](O)[C@H]1O; assay: purified protein; type: biochemical, Methylorubrum extorquens; settings: apparent; 55 μM HOCbl (reduced to cob(I)alamin), ATP 0.5-300 μM

For `Nc1ncnc2c1ncn2[C@@H]1O[C@H](COP(=O)(O)OP(=O)(O)OP(=O)(O)O)[C@@H](O)[C@H]1O` [ATP], the Kd [1] was 0.48 ± 0.02 µM.

For “PduO-type ATP-dependent cob(I)alamin adenosyltransferase (ATR) (Methylorubrum extorquens AM1; DEL180-190)”, the Km [2] was 9.5 ± 1.2 µM, the kcat [2] was “(2.5 ± 0.1) × 10^−1 s^−1” and the kcat/Km [2] was 27000 ± 1000 M⁻¹ s⁻¹.

B1: PduO-type ATP-dependent cob(I)alamin adenosyltransferase (ATR) (Methylorubrum extorquens AM1) (protein)
chain: MVKLNRIYTRTGDQGTTGLANGERRSKADLRVEAYGTVDETNACIGLARLTAEPALDAMLARIQNDLFDLGADLATPPSDKPLGYEPLRIVPAQVQRLETEIDALNANIPPLKSFVLPGGSAAAAALHLARTVCRRAERLVVALSGVESEAISGEALQYLNRLSDFLFVASRAANRDGADDVLWVPGQNR
In the case of B1, the Km (purified protein) is reported as 8.4 ± 1.4 µM.
